Calls of active or inactive are those of the source. The rule behind the calls is not given here.

The nature of data set [1]: Induction of necrosis in endothelin-1 induced neonatal rat ventricular cardiomyocytes assessed as release of adenylate kinase at 50 uM measured after 24 hrs by bioluminescence assay. The settings on record: cardiac muscle cell. Type of data set: cell-based. The essentials:
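Neonatal rat cardiomyocytes treated 24 h at 50 μM; adenylate kinase released into medium measured by ToxiLight bioluminescence on a luminometer; relative to vehicle, mean ± SD, n = 3.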

A short description of data set [2]: Induction of aggregation of compounds at 100 uM by nephalometric method.
Data set [3] deals with GATA4/NKX2-5 (Mus musculus) (UniProt Q08369+P42582). Briefly: (§1) Inhibition of mouse GATA4/NKX2-5 transcriptional synergy expressed in African green monkey COS-1 cells measured after 30 hrs by dual luciferase reporter gene assay. It is filed as cell-based. In short, it runs like this:
(§2)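 COS-1 cells co-transfected (Fugene 6, DNA:reagent 1:3) with p3xNKE-luc, Renilla pRL-TKd238 control, and pMT2-GATA4, pMT2-NKX2-5, both, or empty pMT2; DNA balanced with pMT2. Compounds added 6 h post-transfection in 0.1% DMSO, medium renewed at 24 h, lysis at 30 h. Dual-luciferase read-out, firefly/Renilla normalized to vehicle; duplicate wells.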

The next data set addresses GATA4/NKX2-5 (Mus musculus, UniProt P42582+Q08369). The description is as §1. It is filed as cell-based. In short, it runs like this:
as §2

In data set [4] the target is Hydroxycarboxylic acid receptor 2 (Homo sapiens) (UniProt Q8TDS4). The data set is described as follows: Agonist activity at human GPR109A expressed in Chem-4 cells assessed as induction of calcium flux at 12.5 uM by fluorescence assay. Type of data set: functional, cell-based. In short, it runs like this: (§3)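 GPCR profiling panel of cell-based functional assays covering 165 GPCRs; agonist mode tested at 12.5 μM and antagonist mode at 10 μM, in duplicate.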
Chain of Hydroxycarboxylic acid receptor 2 (Homo sapiens) (Q8TDS4 whole entry): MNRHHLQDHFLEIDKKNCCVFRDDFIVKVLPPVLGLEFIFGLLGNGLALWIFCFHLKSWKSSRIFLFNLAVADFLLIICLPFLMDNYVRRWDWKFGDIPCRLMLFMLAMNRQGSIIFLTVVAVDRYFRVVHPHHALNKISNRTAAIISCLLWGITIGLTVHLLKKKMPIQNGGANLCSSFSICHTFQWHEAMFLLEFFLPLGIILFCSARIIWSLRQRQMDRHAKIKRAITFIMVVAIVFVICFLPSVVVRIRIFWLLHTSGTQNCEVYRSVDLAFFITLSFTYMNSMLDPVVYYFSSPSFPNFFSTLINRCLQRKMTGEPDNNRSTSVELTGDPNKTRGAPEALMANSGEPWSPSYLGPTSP
(In general: A change in cytosolic calcium serves as a functional read-out for many receptors and channels.)

Data set [5] addresses T1, GATA4/NKX2-5 (Rattus norvegicus) (UniProt P46152+O35767). The data set is described as follows: Inhibition of GATA4/NKX2-5 interaction in neonatal rat ventricular cardiomyocytes assessed as decrease in basal mRNA level of BNP at 10 uM after 24 hrs by real-time PCR analysis. In short, it runs like this:
(§4)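 Neonatal rat ventricular myocytes (2–4-day-old Sprague-Dawley or Wistar), preplated, seeded on 6-well plates, moved to complete serum-free medium next day and cultured 24 h. Compounds (10–100 μM) added 1 h before 100 nM endothelin-1 or none; ANP and BNP mRNA quantified by RT-PCR at 24 h, normalized to 18S RNA, relative to vehicle; mean ± SD, n = 3–6.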
(Quantitative PCR measures a nucleic acid by following its amplification.)

Data set [6] in a line: Induction of apoptosis in endothelin-1 induced neonatal rat ventricular cardiomyocytes at 50 uM measured after 24 hrs by TUNEL assay. The settings on record: cardiac muscle cell. Type of data set: cell-based. The essentials:
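Neonatal rat cardiomyocytes on 8-well chamber slides treated 24 h at 50 μM; apoptotic cells detected by TUNEL with peroxidase in situ kit.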

Data set [7] is described as follows: Drug metabolism in mouse embryonic stem cells assessed as formation of N-[4-(Ethylamino)phenyl]-5-methyl-3-phenylisoxazole-4-carboxamide at 3 to 5 uM measured after 10 days by HPLC/MS method. Type of data set: ADME, cell-based. The settings on record: embryonic stem cell, 240 h. The essentials:
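Mouse embryonic stem cells exposed 5 and 10 days to 3 or 5 μM, with DMSO and EB differentiation medium blanks. Medium extracted with chloroform; cells pelleted, saline-washed twice, sonicated in chloroform. UPLC-ESI(+)-QTOF/MS, BEH C18, 0.1% formic acid water/acetonitrile gradient 7–80% B over 5 min, 0.6 mL/min, 40 °C.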

In data set [8] the target is T1, GATA4/NKX2-5 (Rattus norvegicus). The data set is described as follows: Inhibition of GATA4/NKX2-5 interaction in neonatal rat ventricular cardiomyocytes assessed as decrease in endothelin-1 induced mRNA level of BNP at 10 uM preincubated for 1 hr followed by endothelin-1 addition measured after 23 hrs by real-time PCR analysis. In short, it runs like this:
as §4

Data set [9] has as its target Rho-associated protein kinase 1 (Homo sapiens) (UniProt Q13464). Briefly: Inhibition of human ROCK1 at 30 uM. The essentials: (§5)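 48-kinase profiling panel; compounds tested at 30 μM in duplicate.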
The target in data set [10] is Epidermal growth factor receptor (Homo sapiens) (UniProt P00533). The data set is described as follows: Inhibition of human EGFR at 30 uM. The essentials: as §5
Chain of Epidermal growth factor receptor (Homo sapiens) (P00533 whole entry): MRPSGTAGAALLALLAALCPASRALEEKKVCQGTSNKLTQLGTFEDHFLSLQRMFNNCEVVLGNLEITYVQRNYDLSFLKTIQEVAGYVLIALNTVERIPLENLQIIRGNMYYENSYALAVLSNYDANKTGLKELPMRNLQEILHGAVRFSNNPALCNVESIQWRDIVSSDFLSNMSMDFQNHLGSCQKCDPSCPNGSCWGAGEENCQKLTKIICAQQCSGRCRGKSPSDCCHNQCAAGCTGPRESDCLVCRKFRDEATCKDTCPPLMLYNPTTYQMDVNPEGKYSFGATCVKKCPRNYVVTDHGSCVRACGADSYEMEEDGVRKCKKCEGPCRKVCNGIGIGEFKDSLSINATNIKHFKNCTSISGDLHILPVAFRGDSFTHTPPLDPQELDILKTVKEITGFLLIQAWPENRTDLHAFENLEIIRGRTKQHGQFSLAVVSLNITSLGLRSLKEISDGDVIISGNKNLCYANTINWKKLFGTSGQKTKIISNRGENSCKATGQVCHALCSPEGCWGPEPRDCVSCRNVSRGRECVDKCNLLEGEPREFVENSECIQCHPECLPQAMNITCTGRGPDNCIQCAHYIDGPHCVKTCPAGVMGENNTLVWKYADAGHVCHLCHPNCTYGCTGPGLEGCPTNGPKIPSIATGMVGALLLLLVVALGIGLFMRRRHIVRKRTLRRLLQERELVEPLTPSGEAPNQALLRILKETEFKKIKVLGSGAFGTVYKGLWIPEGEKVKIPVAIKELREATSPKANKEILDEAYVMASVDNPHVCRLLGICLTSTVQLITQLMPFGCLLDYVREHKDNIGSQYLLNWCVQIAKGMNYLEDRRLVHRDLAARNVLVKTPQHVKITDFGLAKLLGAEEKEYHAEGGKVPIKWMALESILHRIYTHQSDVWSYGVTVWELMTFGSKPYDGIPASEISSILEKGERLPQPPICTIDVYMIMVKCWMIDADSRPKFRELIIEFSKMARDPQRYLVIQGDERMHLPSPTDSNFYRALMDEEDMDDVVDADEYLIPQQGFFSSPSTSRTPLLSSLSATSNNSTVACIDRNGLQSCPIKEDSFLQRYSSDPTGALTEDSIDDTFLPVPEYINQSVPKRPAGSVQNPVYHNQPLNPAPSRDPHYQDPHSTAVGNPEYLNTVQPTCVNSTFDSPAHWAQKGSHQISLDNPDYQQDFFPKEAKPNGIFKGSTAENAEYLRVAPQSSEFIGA
The target of data set [11] is Cannabinoid receptor 2 (Homo sapiens) (UniProt P34972). Briefly: Agonist activity at human CB2 receptor expressed in rat hematopoietic Chem-4 cells assessed as induction of calcium flux at 12.5 uM by fluorescence assay. It is filed as functional, cell-based. The essentials: as §3
Chain of Cannabinoid receptor 2 (Homo sapiens) (P34972 whole entry): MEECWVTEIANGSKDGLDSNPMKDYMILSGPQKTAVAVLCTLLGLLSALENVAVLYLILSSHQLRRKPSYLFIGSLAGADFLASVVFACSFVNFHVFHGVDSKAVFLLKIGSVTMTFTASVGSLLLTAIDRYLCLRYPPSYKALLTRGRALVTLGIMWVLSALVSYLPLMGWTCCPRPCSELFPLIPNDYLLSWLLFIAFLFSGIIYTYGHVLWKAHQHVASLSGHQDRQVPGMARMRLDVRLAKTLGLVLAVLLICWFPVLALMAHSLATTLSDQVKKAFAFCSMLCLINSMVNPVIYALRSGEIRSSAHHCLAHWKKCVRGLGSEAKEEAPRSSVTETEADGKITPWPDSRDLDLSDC
Data set [12] has the same target. Briefly: Antagonist activity at human CB2 receptor expressed in rat hematopoietic Chem-4 cells assessed as inhibition of CP55940 induced calcium flux at 10 uM by fluorescence assay. It is filed as functional, cell-based. The essentials: as §3
For data set [13], the target named is Growth hormone secretagogue receptor type 1 (Homo sapiens) (UniProt Q92847). Briefly: Antagonist activity at human GHS-R at 10 uM by ELISA. The settings on record: in the assay text read “by calcium flux assay” for “by ELISA”. In short, it runs like this:
as §3

The target of data set [14] is Glycogen synthase kinase-3 beta (Homo sapiens) (UniProt P49841). Briefly: Inhibition of human GSK3-beta at 30 uM. In short, it runs like this:
as §5

For data set [15], the target named is Parathyroid hormone 2 receptor (Homo sapiens) (UniProt P49190). The data set is described as follows: Antagonist activity at human PTH2 receptor expressed in rat Chem-1 cells assessed as inhibition of TIP-39 induced calcium flux at 10 uM by fluorescence assay. Type of data set: functional, cell-based. In short, it runs like this: as §3
Chain of Parathyroid hormone 2 receptor (Homo sapiens) (P49190 whole entry): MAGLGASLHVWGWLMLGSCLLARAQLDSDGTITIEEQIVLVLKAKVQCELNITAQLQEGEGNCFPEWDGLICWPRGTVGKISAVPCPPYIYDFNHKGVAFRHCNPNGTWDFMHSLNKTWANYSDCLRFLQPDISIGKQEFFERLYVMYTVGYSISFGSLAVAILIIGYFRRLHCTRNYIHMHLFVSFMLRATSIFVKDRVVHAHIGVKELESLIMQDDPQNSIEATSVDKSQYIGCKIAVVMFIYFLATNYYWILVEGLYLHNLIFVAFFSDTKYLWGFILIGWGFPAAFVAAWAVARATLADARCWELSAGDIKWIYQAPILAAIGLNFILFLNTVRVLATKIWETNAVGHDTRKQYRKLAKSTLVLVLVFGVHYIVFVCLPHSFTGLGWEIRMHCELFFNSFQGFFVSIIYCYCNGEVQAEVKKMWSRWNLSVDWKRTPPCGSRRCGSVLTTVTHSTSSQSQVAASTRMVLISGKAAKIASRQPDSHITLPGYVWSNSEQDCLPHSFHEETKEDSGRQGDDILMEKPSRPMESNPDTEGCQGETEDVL

Chain of Growth hormone secretagogue receptor type 1 (Homo sapiens) (Q92847 whole entry): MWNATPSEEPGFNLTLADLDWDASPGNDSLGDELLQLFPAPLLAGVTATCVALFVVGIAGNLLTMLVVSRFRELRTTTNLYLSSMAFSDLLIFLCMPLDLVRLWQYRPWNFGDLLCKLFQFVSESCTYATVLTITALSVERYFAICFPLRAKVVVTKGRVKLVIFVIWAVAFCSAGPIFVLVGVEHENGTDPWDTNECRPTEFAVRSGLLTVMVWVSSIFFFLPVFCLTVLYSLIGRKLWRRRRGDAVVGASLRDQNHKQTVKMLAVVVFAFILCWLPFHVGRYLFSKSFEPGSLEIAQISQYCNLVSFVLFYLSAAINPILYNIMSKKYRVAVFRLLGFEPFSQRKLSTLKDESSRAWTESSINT
Chain of Glycogen synthase kinase-3 beta (Homo sapiens) (P49841 whole entry, looked up): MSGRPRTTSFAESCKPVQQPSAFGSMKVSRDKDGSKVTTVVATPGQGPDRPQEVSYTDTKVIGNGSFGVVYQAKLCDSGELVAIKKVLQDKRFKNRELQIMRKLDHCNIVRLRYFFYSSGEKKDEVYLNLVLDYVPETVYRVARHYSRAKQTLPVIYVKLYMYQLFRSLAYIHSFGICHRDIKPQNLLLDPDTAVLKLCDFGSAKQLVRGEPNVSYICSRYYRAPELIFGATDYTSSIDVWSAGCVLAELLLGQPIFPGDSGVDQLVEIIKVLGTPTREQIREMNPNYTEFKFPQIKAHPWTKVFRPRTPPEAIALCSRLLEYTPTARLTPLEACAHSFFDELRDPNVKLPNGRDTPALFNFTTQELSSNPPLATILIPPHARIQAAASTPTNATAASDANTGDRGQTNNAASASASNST
Chain of Rho-associated protein kinase 1 (Homo sapiens) (Q13464 2-1354 limits assumed): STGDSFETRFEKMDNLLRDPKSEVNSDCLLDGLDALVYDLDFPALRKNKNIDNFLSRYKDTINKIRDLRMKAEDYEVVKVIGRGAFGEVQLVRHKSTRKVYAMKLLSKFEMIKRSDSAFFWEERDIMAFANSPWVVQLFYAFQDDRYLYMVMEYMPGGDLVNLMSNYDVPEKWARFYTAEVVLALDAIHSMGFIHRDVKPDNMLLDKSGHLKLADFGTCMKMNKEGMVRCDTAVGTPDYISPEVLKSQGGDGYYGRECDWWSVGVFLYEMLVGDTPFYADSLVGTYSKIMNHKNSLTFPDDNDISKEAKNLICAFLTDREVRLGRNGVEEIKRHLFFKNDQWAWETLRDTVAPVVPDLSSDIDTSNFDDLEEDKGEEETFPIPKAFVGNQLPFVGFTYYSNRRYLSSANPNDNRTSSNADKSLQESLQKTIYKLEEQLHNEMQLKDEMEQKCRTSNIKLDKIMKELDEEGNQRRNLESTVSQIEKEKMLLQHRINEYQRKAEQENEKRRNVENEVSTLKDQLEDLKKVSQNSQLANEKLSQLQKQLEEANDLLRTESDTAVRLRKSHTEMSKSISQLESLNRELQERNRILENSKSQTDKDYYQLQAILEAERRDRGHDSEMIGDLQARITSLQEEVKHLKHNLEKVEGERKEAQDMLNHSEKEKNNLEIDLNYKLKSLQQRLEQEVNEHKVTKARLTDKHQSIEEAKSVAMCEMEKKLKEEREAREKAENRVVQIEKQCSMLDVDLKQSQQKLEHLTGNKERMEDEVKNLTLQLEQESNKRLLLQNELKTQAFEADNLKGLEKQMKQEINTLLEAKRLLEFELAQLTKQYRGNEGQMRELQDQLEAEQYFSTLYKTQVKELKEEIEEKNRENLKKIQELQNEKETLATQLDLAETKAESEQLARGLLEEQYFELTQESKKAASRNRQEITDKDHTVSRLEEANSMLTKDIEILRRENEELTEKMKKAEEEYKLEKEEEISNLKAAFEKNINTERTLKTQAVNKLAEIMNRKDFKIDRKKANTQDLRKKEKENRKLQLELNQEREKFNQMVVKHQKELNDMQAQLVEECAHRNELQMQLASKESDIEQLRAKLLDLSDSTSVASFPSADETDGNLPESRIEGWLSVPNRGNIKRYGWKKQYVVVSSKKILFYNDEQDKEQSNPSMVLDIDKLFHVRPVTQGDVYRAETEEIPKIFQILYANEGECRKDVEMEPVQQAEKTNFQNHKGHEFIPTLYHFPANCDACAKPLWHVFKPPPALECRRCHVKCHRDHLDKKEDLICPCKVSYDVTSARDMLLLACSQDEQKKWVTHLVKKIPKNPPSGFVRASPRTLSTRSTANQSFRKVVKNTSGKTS

Turning to `CCN(CC)c1ccc(NC(=O)c2c(-c3ccccc3)noc2C)cc1`, the Activity result in [1] and in data set [6] was “Non-Toxic” throughout. Moreover, in [2], the result was Active. Besides, the inhibition (as a rule, the change of the read-out against control, counted positive when it falls) is “Dose-dependent effect” in data set [3]; 75% in data set [5]; 68% in data set [8]; 54% in [10]; 91.8% in data set [12]; 65.2% in data set [13]. Besides, the inhibition in data set [15] was found to be 59.5%. Also, the IC50 (commonly the concentration at which inhibition is half-maximal) on GATA4/NKX2-5 is 3 µM. Moreover, the outcome in data set [4] and in [11] was inactive. In addition, the Drug metabolism entry in [7] was “Metabolite_Detected”. The inhibition result in data set [9] and in data set [14] was “inactive” throughout.

The values are drawn from ChEMBL document CHEMBL4028856, “Discovery of Small Molecules Targeting the Synergy of Cardiac Transcription Factors GATA4 and NKX2-5” (J Med Chem, 2017).
